One assay relates to SW480. In words: Cytotoxicity against human SW480 cells by MTT assay. It counts as functional, cell-based. Background: Tetrazolium dyes change colour on reduction, which living cells bring about.
For assay [1], the system named is Staphylococcus aureus. In words: Antimicrobial activity against Staphylococcus aureus after 18 hrs by two-fold dilution method. It counts as functional.
Assay [2] has as its system Staphylococcus aureus. Kind of assay: Antimicrobial activity against Staphylococcus aureus by agar plate punch assay. It counts as functional. The method, boiled down: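 Compounds dissolved in DMSO at 500 μg/mL; 50 μL placed in a 6 mm well punched in MH agar smeared with test organism suspension (1.5 × 10^9 cfu/mL). Read-out is diameter of the inhibition zone.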
The test system of assay [3] is Staphylococcus aureus. Kind of assay: Antimicrobial activity against 8 isolates of methicillin-resistant Staphylococcus aureus after 18 hrs by two-fold dilution method. Type of assay: functional.
Another assay concerns MCF7. In words: Cytotoxicity against human MCF7 cells by MTT assay. Type of assay: functional, cell-based.
Assay [4] concerns Staphylococcus aureus. Kind of assay: Antimicrobial activity against 82 isolates of methicillin-resistant Staphylococcus aureus after 18 hrs by two-fold dilution method. Type of assay: functional.
A further assay deals with HL-60. Kind of assay: Cytotoxicity against human HL60 cells by MTT assay. Type of assay: functional, cell-based.
The test system of another assay is SMMC-7721. Kind of assay: Cytotoxicity against human SMMC7721 cells by MTT assay. Type of assay: functional, cell-based.
Another assay deals with A549. Kind of assay: Cytotoxicity against human A549 cells by MTT assay. Type of assay: functional, cell-based.

The structures appear in SMILES notation. ≈ marks a conversion by molar mass, not a printed value.

From ChEMBL document CHEMBL2046279, “Trigoflavidols A-C, degraded diterpenoids with antimicrobial activity, from Trigonostemon flavidus” (J Nat Prod, 2012) come the findings set out here.

For orientation: IC50 means the concentration at which inhibition is half-maximal. Low values mean higher potency, high ones lower potency. By MIC is commonly meant the smallest concentration in the dilution series that meets the test's criterion for growth inhibition. Regarding `COC(=O)[C@@]1(O)[C@]2(Oc3cc4c(cc(OC)c5cc(C)c(O)cc54)c(C)c3O2)c2c(cc(OC)c3cc(C)c(O)cc23)[C@@]1(C)O` (relative stereo), the IC50 was found to be 15.9 µM in the assay with SW480; 14.6 µM with MCF7; 21.1 µM with HL-60; 21.6 µM in the assay with SMMC-7721; 19.8 µM in the assay with A549. Besides, the values for the MIC in the assay with Staphylococcus aureus [1], in the assay on Staphylococcus aureus [3] and in the assay with Staphylococcus aureus [4] were 1.56 µg/mL (≈ 2.55 µM), 3.12 µg/mL (≈ 5.09 µM) and 6.25 µg/mL (≈ 10.2 µM), respectively. In addition, the “diameter of the inhibition zone (DIZ)” value in the assay with Staphylococcus aureus [2] is reported as >10 mm.

For `Cc1cc2c(cc1O)C1=C(C3=C4C(=CC(=O)c5cc(C)c(O)cc54)C(C)(C)C3=O)C(=O)C(C)(C)C1=CC2=O` [NEOBOUTOMANNIN], the IC50 in the assay with SW480, in the assay with MCF7, with HL-60, in the assay with SMMC-7721 and in the assay on A549 was > 40 µM throughout. The MIC against Staphylococcus aureus [1] is > 50 µg/mL.

Regarding `COC(=O)[C@@]1(O)[C@@]2(Oc3cc4c(cc(OC)c5cc(C)c(O)cc54)c(C)c3O2)c2c(cc(OC)c3cc(C)c(O)cc23)[C@@]1(C)O` [TRIGOFLAVIDOL B], the IC50 with SW480 was 15.4 µM; in the assay on MCF7 it was 14.6 µM; with HL-60 it was > 40 µM; in the assay on SMMC-7721 it was 19.5 µM; in the assay on A549, 17.1 µM. The values for the minimum inhibitory concentration (MIC) against Staphylococcus aureus [1], in the assay on Staphylococcus aureus [3] and against Staphylococcus aureus [4] were 1.56 µg/mL (≈ 2.55 µM), 3.12 µg/mL (≈ 5.09 µM) and 3.12 µg/mL (≈ 5.09 µM), respectively. For the same compound, the “diameter of the inhibition zone (DIZ)” value with Staphylococcus aureus [2] is >10 mm.

Take `COc1cc2c(cc(OC)c3cc(C)c(O)cc32)oc1=O` [TRIGOFLAVIDOL C]: the IC50 in the assay on SW480, with MCF7, in the assay with HL-60, with SMMC-7721 and in the assay with A549 was > 40 µM throughout. For the same compound, in the assay on Staphylococcus aureus [1], the MIC was > 50 µg/mL.

Turning to `COc1cc2c(cc(OC)c3cc(C)c(O)cc32)c(C)c1O` [TRIGONOCHINENE E], the IC50 stood at 20.5 µM with SW480; 18.4 µM in the assay with MCF7; 3.75 µM with HL-60; 29 µM in the assay on SMMC-7721; 21 µM in the assay on A549. The MIC against Staphylococcus aureus [1] was > 50 µg/mL. In addition, the “diameter of the inhibition zone (DIZ)” value with Staphylococcus aureus [2] is >10 mm.

With `CN[C@H](CC(C)C)C(=O)N[C@H]1C(=O)N[C@@H](CC(N)=O)C(=O)N[C@H]2C(=O)N[C@H]3C(=O)N[C@H](C(=O)N[C@H](C(=O)O)c4cc(O)cc(O)c4-c4cc3ccc4O)[C@H](O)c3ccc(c(Cl)c3)Oc3cc2cc(c3O[C@@H]2O[C@H](CO)[C@@H](O)[C@H](O)[C@H]2O[C@H]2C[C@](C)(N)[C@H](O)[C@H](C)O2)Oc2ccc(cc2Cl)[C@H]1O.Cl` [VANCOMYCIN HYDROCHLORIDE], the MIC was 1.56 µg/mL against Staphylococcus aureus [1], 0.78 µg/mL against Staphylococcus aureus [3] and 0.78 µg/mL with Staphylococcus aureus [4].
